The values below come from ChEMBL document CHEMBL4622841, “Structural modifications of indolinones bearing a pyrrole moiety and discovery of a multi-kinase inhibitor with potent antitumor activity” (Bioorg Med Chem, 2020).

The structures appear in SMILES notation. The source made the active and inactive calls. The calls are words filed in the database; no cut-off is given here. A value given as a limit tells only on which side of the number the result lay.

For data set [1], the system named is HepG2. Briefly: Induction of apoptosis in human HepG2 cells assessed as early apoptotic cells at 0.3 uM incubated for 72 hrs by Annexin-V-FITC/propidium iodide staining-based flow cytometric analysis (reference value: 1.08%). The class given is functional. (A flow cytometer gives signals particle by particle.)
Data set [2] has as its system MKN-74. The data set is described as follows: Induction of apoptosis in human MKN74 cells incubated for 72 hrs by Annexin-V-FITC/propidium iodide staining-based flow cytometric analysis. The class given is functional, cell-based.
Data set [3] addresses T1, Cyclin-dependent kinase 2 (Homo sapiens, UniProt P24941). The data set is described as follows: Inhibition of CDK2 (unknown origin) at 1 uM using FAM-labeled peptide and ATP as substrate preincubated for 10 mins followed by substrate addition measured after 1 hr by mobility shift assay.
For data set [4], the system named is MKN-74. The data set is described as follows: Induction of apoptosis in human MKN74 cells assessed as viable cells at 0.3 uM incubated for 72 hrs by Annexin-V-FITC/propidium iodide staining-based flow cytometric analysis (reference value: 76.84%). It counts as functional. The settings on record: MKN-74, 72 h, read-out: Activity.
The target in data set [5] is Vascular endothelial growth factor receptor 1 (Homo sapiens, UniProt P17948). Briefly: Inhibition of GST-tagged human recombinant VEGFR1 cytoplasmic domain (781 to 1338 residues) expressed in baculovirus expression system using FAM-labeled peptide and ATP as substrate preincubated for 10 mins followed by substrate addition measured after 1 hr by mobility shift assay.
Chain of Vascular endothelial growth factor receptor 1 (P17948 whole entry, the tested form may be a part): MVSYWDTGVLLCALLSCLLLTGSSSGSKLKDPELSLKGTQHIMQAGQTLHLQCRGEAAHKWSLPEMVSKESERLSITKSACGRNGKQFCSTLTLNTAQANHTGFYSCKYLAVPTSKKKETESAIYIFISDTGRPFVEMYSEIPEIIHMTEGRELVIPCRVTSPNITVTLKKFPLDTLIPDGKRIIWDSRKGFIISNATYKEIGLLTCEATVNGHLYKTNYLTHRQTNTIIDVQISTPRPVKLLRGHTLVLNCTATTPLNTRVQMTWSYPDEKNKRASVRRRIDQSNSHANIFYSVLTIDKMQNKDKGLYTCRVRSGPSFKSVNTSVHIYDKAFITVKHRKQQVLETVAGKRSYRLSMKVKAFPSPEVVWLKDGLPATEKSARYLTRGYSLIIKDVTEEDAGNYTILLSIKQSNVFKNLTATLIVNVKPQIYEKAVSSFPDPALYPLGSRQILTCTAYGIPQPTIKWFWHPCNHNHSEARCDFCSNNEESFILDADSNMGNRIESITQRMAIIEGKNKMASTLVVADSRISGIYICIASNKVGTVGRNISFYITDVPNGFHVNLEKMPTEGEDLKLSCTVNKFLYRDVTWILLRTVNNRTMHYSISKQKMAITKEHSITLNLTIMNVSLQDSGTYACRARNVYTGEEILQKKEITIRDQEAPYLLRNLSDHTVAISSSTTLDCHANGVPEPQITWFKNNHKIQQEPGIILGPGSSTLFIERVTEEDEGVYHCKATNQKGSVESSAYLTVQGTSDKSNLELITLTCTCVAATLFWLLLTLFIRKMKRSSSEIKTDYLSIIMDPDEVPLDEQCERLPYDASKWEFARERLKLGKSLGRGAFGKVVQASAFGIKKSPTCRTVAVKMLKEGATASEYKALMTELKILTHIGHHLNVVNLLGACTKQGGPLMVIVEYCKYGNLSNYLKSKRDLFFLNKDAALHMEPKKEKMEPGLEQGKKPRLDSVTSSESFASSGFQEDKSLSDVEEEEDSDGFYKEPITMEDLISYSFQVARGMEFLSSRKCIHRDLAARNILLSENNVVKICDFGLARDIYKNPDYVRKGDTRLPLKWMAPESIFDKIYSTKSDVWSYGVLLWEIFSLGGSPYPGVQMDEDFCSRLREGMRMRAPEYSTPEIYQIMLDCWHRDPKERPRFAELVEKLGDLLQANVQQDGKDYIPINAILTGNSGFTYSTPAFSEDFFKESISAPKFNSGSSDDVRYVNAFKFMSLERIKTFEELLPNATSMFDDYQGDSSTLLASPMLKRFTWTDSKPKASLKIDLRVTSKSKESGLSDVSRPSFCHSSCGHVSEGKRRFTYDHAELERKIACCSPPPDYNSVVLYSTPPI

The subject of a further data set is HEK-293T. Briefly: Induction of apoptosis in human HEK293T cells by Annexin-V-FITC/propidium iodide staining-based flow cytometric analysis. It counts as cell-based.
Data set [6] is described as follows: Intrinsic clearance in mouse liver microsomes. To be noted: read-out: CLH. It counts as ADME, Microsome. In general terms: Liver microsomes are vesicles of endoplasmic reticulum, rich in cytochrome P450 enzymes.
The test system of data set [7] is HepG2. The data set is described as follows: Inhibition of colony formation in human HepG2 cells at 1 uM measured after 14 days by crystal violet staining-based assay. The class given is functional, cell-based. The method in brief:
(§1)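 Cells plated and exposed to test agent at a range of concentrations for 14 days, then colonies counted. Colony formation expressed relative to vehicle-treated cells as mean ± SEM. Significance versus vehicle by unpaired two-tailed Student's t-test.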

Data set [8] concerns the target T1, Cyclin-dependent kinase 2. Briefly: Inhibition of CDK2 (unknown origin) using FAM-labeled peptide and ATP as substrate preincubated for 10 mins followed by substrate addition measured after 1 hr by mobility shift assay.
In another data set the test system is HT-29. The data set is described as follows: Inhibition of colony formation in human HT-29 cells measured after 14 days by crystal violet staining-based assay. It counts as functional, cell-based. The method in brief: as §1
Data set [9] has as its system MKN-74. Briefly: Induction of apoptosis in human MKN74 cells assessed as late apoptotic cells at 3 uM incubated for 72 hrs by Annexin-V-FITC/propidium iodide staining-based flow cytometric analysis (reference value: 12.42%). The class given is functional.
The next data set concerns HUVEC. The data set is described as follows: Induction of apoptosis in human HUVEC cells assessed as early apoptotic cells at 1 uM incubated for 48 hrs by Annexin-V-FITC/propidium iodide staining-based flow cytometric analysis (reference value: 3.63%). It counts as functional.

As to `COC(=O)c1ccc2c(c1)NC(=O)/C2=C(\Nc1ccc(-n2c(C)ccc2CN2CCN(C)CC2)cc1)c1ccccc1`, the Activity in the data set with HepG2 [1] was 1.81%; in the data set with MKN-74 [2], “Dose-dependent effect”; with HEK-293T, “Non-Toxic”; in the data set on MKN-74 [9], 79.51%; with HUVEC, 3.58%. In data set [3], the inhibition result was “inactive”. For the same compound, the viability at 0.3 µM with MKN-74 [4] turned out to be 73.5%. For the same compound, the IC50 – broadly, the point on the concentration scale where inhibition reaches its midpoint – is 31 nM in data set [5] and over 1000 nM in data set [8]. Moreover, the CLint scaled in [6] was 436 mL/min/kg. Moreover, the inhibition entry in the data set with HepG2 [7] is “Active”. Besides, in the data set on HT-29, the inhibition result was “Dose-dependent effect”.
